Results as given in ChEMBL document CHEMBL3588803, “Design, synthesis and pharmacology of 1,1-bistrifluoromethylcarbinol derivatives as liver X receptor β-selective agonists” (Bioorg Med Chem Lett, 2015).

Legend:
[1] = target: T1, Oxysterols receptor LXR-alpha (Homo sapiens, UniProt Q13133); experiment: Agonist activity at LXRalpha (unknown origin) expressed in CHOK1 cells incubated for 24 hrs by GAL4-responsive luciferase reporter gene assay; type: cell-based, CHO-K1
T1 sequence (Q13133 whole entry): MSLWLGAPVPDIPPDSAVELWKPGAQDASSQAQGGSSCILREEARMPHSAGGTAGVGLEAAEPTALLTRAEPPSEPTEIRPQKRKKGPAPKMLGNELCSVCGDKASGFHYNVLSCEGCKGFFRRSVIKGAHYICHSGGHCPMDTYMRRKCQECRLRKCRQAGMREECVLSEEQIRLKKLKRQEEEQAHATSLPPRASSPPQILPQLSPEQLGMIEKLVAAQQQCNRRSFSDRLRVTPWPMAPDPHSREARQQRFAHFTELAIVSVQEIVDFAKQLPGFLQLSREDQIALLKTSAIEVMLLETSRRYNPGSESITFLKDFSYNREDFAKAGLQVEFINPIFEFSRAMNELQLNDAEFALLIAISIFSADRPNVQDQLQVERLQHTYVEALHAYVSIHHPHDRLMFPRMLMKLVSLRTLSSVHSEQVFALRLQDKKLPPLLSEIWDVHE
Method in brief: (§1)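 CHO-K1 cells carrying the GAL4-responsive pG5luc reporter and a GAL4-LXR LBD construct were seeded at 20,000 cells/well in HAM-F12 with 10% immobilized fetal bovine serum, penicillin G and streptomycin, at 37 °C and 5% CO2. After 24 h, compound was added at 0.01–30 µM for a further 24 h. Luminescence was read with Bright-Glo substrate. EC50 is the mean of two independent experiments.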

[2] = target: T2, Oxysterols receptor LXR-alpha (Homo sapiens) (UniProt Q13133); experiment: Agonist activity at LXRalpha (unknown origin) expressed in CHOK1 cells incubated for 24 hrs by GAL4-responsive luciferase reporter gene assay relative to 10 uM T0901317; type: cell-based; conditions: CHO-K1
T2 sequence (whole entry): T1 sequence (Q13133 whole entry)
Method in brief: (§2)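 The GAL4-LXR LBD luciferase reporter was run in CHO-K1 cells. Cells were seeded at 20,000/well in HAM-F12 with 10% immobilized FBS and antibiotics for 24 h, then exposed to compound at 0.01, 0.1, 1, 10 and 30 µM for 24 h, with a Bright-Glo luminescence read-out. Values are means of two independent experiments.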

[3] = target: T3, Oxysterols receptor LXR-beta (Homo sapiens, UniProt P55055); experiment: Agonist activity at LXRbeta (unknown origin) expressed in CHOK1 cells incubated for 24 hrs by GAL4-responsive luciferase reporter gene assay; type: cell-based, CHO-K1; method in brief: as §1
T3 sequence (P55055 whole entry): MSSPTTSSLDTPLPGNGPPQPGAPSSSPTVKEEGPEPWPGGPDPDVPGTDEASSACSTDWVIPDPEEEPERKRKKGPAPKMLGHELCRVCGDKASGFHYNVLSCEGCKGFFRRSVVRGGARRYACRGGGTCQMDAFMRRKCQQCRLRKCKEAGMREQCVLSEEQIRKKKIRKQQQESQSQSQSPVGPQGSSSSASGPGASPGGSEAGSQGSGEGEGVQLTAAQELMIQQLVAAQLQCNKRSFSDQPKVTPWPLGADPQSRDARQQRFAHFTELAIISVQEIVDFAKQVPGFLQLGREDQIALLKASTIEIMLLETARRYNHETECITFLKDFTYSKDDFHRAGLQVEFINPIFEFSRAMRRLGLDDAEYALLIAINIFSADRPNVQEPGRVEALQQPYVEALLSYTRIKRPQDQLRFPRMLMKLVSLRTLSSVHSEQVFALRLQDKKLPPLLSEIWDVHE

[4] = target: T4, Oxysterols receptor LXR-beta (Homo sapiens) (UniProt P55055); experiment: Agonist activity at LXRbeta (unknown origin) expressed in CHOK1 cells incubated for 24 hrs by GAL4-responsive luciferase reporter gene assay relative to 10 uM T0901317; type: cell-based; conditions: CHO-K1; method in brief: as §2
T4 sequence (whole entry): T3 sequence (P55055 whole entry)

[5] = Clearance in mouse hepatic microsomes; type: ADME; conditions: liver microsomes, read-out: CLH
[6] = Clearance in hamster hepatic microsomes; type: ADME; conditions: cricetinae, liver microsomes; read-out: CLH
[7] = Clearance in human hepatic microsomes; type: ADME; conditions: liver microsomes, read-out: CLH
[8] = target: T3, Oxysterols receptor LXR-beta; experiment: Agonist activity at LXRbeta (unknown origin)
Syrian golden hamster = experiment: Drug level in CE-2 chow diet-fed golden Syrian hamster treated with 100 mg/kg, po 3-(4-(4-(1,1,1,3,3,3-Hexafluoro-2-hydroxypropan-2-yl)-2,6-di-n-propylphenoxy)-butyl)-5-(4-(1-methylethoxy)phenyl)-5-methylimidazolidine-2,4-dione assessed as compound formation after 0.5 to 24 hrs by HPLC-LC-MS/MS method; type: ADME, organism-based, Mesocricetus auratus; conditions: in vivo
Hamster [9] = experiment: Increase in ABCA1 gene expression in Bio F1B hamster intestine at 10 mg/kg, po; type: functional, Cricetinae
Hamster [10] = experiment: Increase in ABCA1 gene expression in Bio F1B hamster peripheral blood at 10 mg/kg, po; type: functional, Cricetinae
Hamster [11] = experiment: Increase in ABCG5 gene expression in Bio F1B hamster intestine at 10 mg/kg, po; type: functional, Cricetinae
Hamster [12] = experiment: Increase in ABCG8 gene expression in Bio F1B hamster intestine at 10 mg/kg, po; type: functional, Cricetinae
Hamster [13] = experiment: Hypolipidemic effect in Bio F1B hamster fed with high fat and cholesterol diet assessed as total cholesterol level at 10 mg/kg, po relative to control; type: functional, Cricetinae
Hamster [14] = experiment: Hypolipidemic effect in Bio F1B hamster fed with high fat and cholesterol diet assessed as HDL-cholesterol level at 10 mg/kg, po relative to control; type: functional, Cricetinae
Hamster [15] = experiment: Hypolipidemic effect in Bio F1B hamster fed with high fat and cholesterol diet assessed as LDL-cholesterol level at 10 mg/kg, po relative to control; type: functional, Cricetinae
Hamster [16] = experiment: Effect in lipid profiles in Bio F1B hamster fed with high fat and cholesterol diet assessed as triglyceride level at 10 mg/kg, po relative to control; type: organism-based; conditions: cricetinae, in vivo
Hamster [17] = experiment: Hypolipidemic effect in Bio F1B hamster fed with high fat and cholesterol diet assessed as lipid-accumulation area in aortic arch at 10 mg/kg, po relative to control; type: functional, Cricetinae

SMILES | EC50 [1] | Emax [2] | EC50 [3] | Emax [4] | also measured
CCCc1cc(C(O)(C(F)(F)F)C(F)(F)F)ccc1OCCCCN1C(=O)NC(CCC)(c2ccc3c(c2)OCO3)C1=O (centres undefined) | 2.3 µM | 42% | 1.3 µM | 72% | –
CCCc1cc(C(O)(C(F)(F)F)C(F)(F)F)ccc1OCCCCN1C(=O)NC(CC)(c2ccc3c(c2)OCO3)C1=O (centres undefined) | 1.5 µM | 72% | 0.7 µM | 172% | –
CCCc1cc(C(O)(C(F)(F)F)C(F)(F)F)ccc1OCCCCN1C(=O)NC(C)(c2ccc3c(c2)OCO3)C1=O (centres undefined) | 1.7 µM | 54% | 0.5 µM | 118% | microsomal CLint [5]: 73 µL/min/mg; microsomal CLint [6]: 351 µL/min/mg; microsomal CLint [7]: 31 µL/min/mg
O=C(O)Cc1cccc(OCCCN(Cc2cccc(C(F)(F)F)c2Cl)CC(c2ccccc2)c2ccccc2)c1 | – | – | – | – | EC50 [8]: 0.4 µM
CCCc1cc(C(O)(C(F)(F)F)C(F)(F)F)cc(CCC)c1OCCCCN1C(=O)NC(C)(c2ccc3c(c2)OCO3)C1=O (centres undefined) | 0.4 µM | 89% | 0.1 µM | 101% | –
CCCc1cc(C(O)(C(F)(F)F)C(F)(F)F)cc(CCC)c1OCCCC(=O)O | – | – | – | – | Drug metabolism (Syrian golden hamster): metabolite_detected
O=S(=O)(c1ccccc1)N(CC(F)(F)F)c1ccc(C(O)(C(F)(F)F)C(F)(F)F)cc1 [T091317] | – | – | – | – | fold change (FC) (Hamster [9]): 3.4; fold change (FC) (Hamster [10]): 1.3; fold change (FC) (Hamster [11]): 1.5; fold change (FC) (Hamster [12]): 1.4; Activity (Hamster [13]): 124%; Activity (Hamster [14]): 76%; Activity (Hamster [15]): 75%; Activity (Hamster [16]): 251%; Activity (Hamster [17]): 40%
CCCc1cc(C(O)(C(F)(F)F)C(F)(F)F)cc(CCC)c1OCCCCN1C(=O)NC(CC)(c2ccc3c(c2)OCO3)C1=O (centres undefined) | 0.6 µM | 118% | 0.7 µM | 118% | –
